The test system of experiment [1] is Vero. In words: Maximum tolerated concentration (MTC), the lowest concentration that produced microscopically evident toxicity to confluent vero cells. The class given is functional, Chlorocebus sabaeus. A digest of the protocol: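 Uninfected confluent Vero monolayers in DMEM with 10% newborn bovine serum, single well per concentration, exposed to compound at final 5.0–5000 μM (0.5-log steps) for 72 h at 37 °C, 5% CO2. Cytotoxicity was any microscopic change in morphology or monolayer density from lysis, rounding or detachment. MTC = lowest concentration showing such change.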

In experiment [2] the test system is Vero. In words: Compound was tested for antiviral activity against Herpes simplex virus type 1 (HF). The class given is functional. Particulars: Chlorocebus sabaeus, read-out: ED50 (the source's name).
For experiment [3], the system named is Vero. In words: Compound was tested for antiviral activity against Herpes simplex virus type 1(KOS). The conditions noted are these: Chlorocebus sabaeus, read-out: ED50 (the source's name). It is filed as functional.
Experiment [4] concerns Vero. In words: Compound was tested for antiviral activity against Herpes simplex virus type 2 (MS). The class given is functional. The conditions noted are these: Chlorocebus sabaeus, read-out: ED50 (the source's name).
Experiment [5] relates to Vero. In words: Compound was tested for antiviral activity against Herpes simplex virus type 2 of strain 333. The class given is functional. The conditions noted are these: Chlorocebus sabaeus, read-out: ED50 (the source's name).
In experiment [6] the test system is Vero. The experiment in a line: Compound was tested for antiviral activity against measles virus. It is filed as functional. The conditions noted are these: Chlorocebus sabaeus, read-out: ED50 (the source's name).
The subject of experiment [7] is Vero. The experiment in a line: Virus rating against Herpes simplex virus type 2 of strain 333. It is filed as functional, Chlorocebus sabaeus. An outline of the steps: (§1)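 Virus-infected confluent Vero cells treated with compound in seven 0.5-log steps (final 5.0–5000 μM) after 30-min adsorption at 37 °C, duplicate wells per concentration. CPE scored microscopically 0 (normal) to 4 (complete destruction) after 72 h at 37 °C, 5% CO2.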

In experiment [8] the test system is Vero. In words: Virus rating against Herpes simplex virus type 2 of strain MS. It is filed as functional, Chlorocebus sabaeus. An outline of the steps:
as §1

Experiment [9] has as its system Vero. The experiment in a line: Virus rating against Herpes simplex virus type 1 of strain KOS. It is filed as functional, Chlorocebus sabaeus. An outline of the steps: as §1
Experiment [10] has as its system Vero. In words: Virus rating against Herpes simplex virus type 1 of strainHF. It is filed as functional, Chlorocebus sabaeus. A digest of the protocol: as §1
The test system of experiment [11] is Vero. The experiment in a line: Virus rating against measles virus. It is filed as functional, Chlorocebus sabaeus. A digest of the protocol: as §1
Experiment [12] concerns Vero. In words: Virus rating against para 3. The class given is functional, Chlorocebus sabaeus. A digest of the protocol: as §1
Experiment [13] concerns Vero. In words: Virus rating against vaccinia. It is filed as functional, Chlorocebus sabaeus. A digest of the protocol: as §1
The subject of experiment [14] is Vero. The experiment in a line: Compound was tested for antiviral activity against vaccinia. It is filed as functional. Particulars: Chlorocebus sabaeus, read-out: ED50 (the source's name).
In experiment [15] the test system is Vero. In words: Compound was tested for antiviral activity against para 3. The conditions noted are these: Chlorocebus sabaeus, read-out: ED50 (the source's name). The class given is functional.
In experiment [16] the test system is Vero. In words: Virus rating against Herpes simplex virus type 1 of strain HF. The class given is functional, Chlorocebus sabaeus. A digest of the protocol: as §1

In ChEMBL document CHEMBL1123333, “Synthesis and antiviral activity of certain nucleoside 5'-phosphonoformate derivatives” (1986) one finds MTC, EC50 and VR data, which are given here for 9 compounds.

A value given as a limit tells only on which side of the number the result lay.

In the experiment with Vero [1], `Nc1nc(O)c2ncn([C@H]3C[C@H](O)[C@@H](COP(=O)(O)C(=O)O)O3)c2n1` yielded an MTC of 5000 µM. Also, the EC50 is more than 5 mM with Vero [2]; more than 5 mM in the experiment on Vero [3]; 350 µM in the experiment on Vero [4]; 230 µM in the experiment on Vero [5]; more than 5000 µM in the experiment on Vero [6]; more than 5 mM with Vero [14]. The VR turned out to be 1.26 in the experiment with Vero [7]; 1.18 in the experiment with Vero [8]; 0.1 with Vero [9]; 0.22 with Vero [10]; 0.1 in the experiment on Vero [11]; 0.25 in the experiment on Vero [12]. The VR with Vero [13] is on record as 0.
On to `Nc1ncnc2c1ncn2[C@H]1C[C@H](O)[C@@H](COP(=O)(O)C(=O)O)O1`, for which the MTC in the experiment on Vero [1] was more than 5000 µM. Also, the EC50 in the experiment with Vero [2] is 0.73 mM; in the experiment with Vero [3], 1.8 mM; in the experiment with Vero [4], 40 µM; with Vero [5], 54 µM; with Vero [6], 900 µM; in the experiment with Vero [14] it was more than 5 mM. Further, the VR came to 1.77 in the experiment on Vero [7]; 1.85 with Vero [8]; 0.65 with Vero [9]; 1.08 in the experiment with Vero [10]; 0.7 in the experiment with Vero [11]; 0 with Vero [13].
Consider `Nc1ncnc2c1ncn2C1O[C@H](COP(=O)(O)C(=O)O)[C@@H](O)[C@H]1O` (stereo partly specified), for which the MTC with Vero [1] was more than 5000 µM. Moreover, the EC50 in the experiment on Vero [2] is more than 5 mM; in the experiment with Vero [3] it was more than 5 mM; in the experiment with Vero [4], 360 µM; in the experiment on Vero [5], 1600 µM; in the experiment on Vero [6] it was 3000 µM; in the experiment with Vero [15], more than 5 mM. The EC50 in the experiment on Vero [14] is 0.74 mM. The VR in the experiment on Vero [7] came to 0.7; with Vero [8], 1.15; in the experiment with Vero [9] it was 0; in the experiment with Vero [10], 0.18; in the experiment with Vero [11], 0.38; with Vero [12], 0. In the experiment on Vero [13], this compound displayed a VR of 0.65.
With `CCOC(=O)P(=O)(O)OC[C@H]1OC(n2cnc3c(N)ncnc32)[C@H](O)[C@@H]1O` (stereo partly specified), the MTC in the experiment on Vero [1] was more than 5000 µM. For the same compound, the EC50 with Vero [2] is more than 5 mM; in the experiment on Vero [3], more than 5 mM; in the experiment on Vero [4], 820 µM; in the experiment on Vero [5], 1000 µM; in the experiment on Vero [6], more than 5000 µM; in the experiment with Vero [15] it was more than 5 mM. In addition, the EC50 in the experiment with Vero [14] is more than 5 mM. Also, the VR with Vero [7] is 0.72; in the experiment on Vero [8] it was 1.12; in the experiment with Vero [9] it was 0; in the experiment with Vero [10] it was 0.3; with Vero [12], 0; in the experiment with Vero [13], 0.23.
`NC(=O)P(=O)(O)OC[C@H]1OC(n2cnc3c(N)ncnc32)[C@H](O)[C@@H]1O` (stereo partly specified): the MTC in the experiment with Vero [1] was more than 5000 µM. In addition, the EC50 in the experiment on Vero [2] is more than 5 mM; with Vero [3], more than 5 mM; in the experiment on Vero [4], 830 µM; in the experiment on Vero [5], 440 µM; in the experiment with Vero [6], 2800 µM; with Vero [15] it was more than 5 mM. Further, the EC50 in the experiment on Vero [14] is more than 5 mM. In addition, the VR is listed as 1.24 with Vero [7]; 1 in the experiment with Vero [8]; 0 in the experiment on Vero [9]; 0.28 with Vero [10]; 0.45 in the experiment with Vero [11]; 0.1 in the experiment on Vero [12]. For the same compound, in the experiment on Vero [13], the VR worked out at 0.
Compound `NC(=O)P(=O)(O)OC[C@H]1OC(n2cnc3c(O)nc(N)nc32)[C@H](O)[C@@H]1O` (stereo partly specified) gave an MTC in the experiment on Vero [1] of more than 5000 µM. Also, the EC50 is more than 5 mM with Vero [2]; more than 5 mM with Vero [3]; 970 µM with Vero [4]; 300 µM with Vero [5]; 900 µM in the experiment with Vero [6]; more than 5 mM in the experiment on Vero [15]. In addition, the EC50 in the experiment with Vero [14] was more than 5 mM. Also, the VR is reported as 1.16 in the experiment on Vero [7]; 0.91 with Vero [8]; 0 in the experiment on Vero [9]; 0 with Vero [10]; 0.7 in the experiment on Vero [11]; 0.1 with Vero [12]. This compound returned a VR in the experiment with Vero [13] of 0.
`CCOC(=O)P(=O)(O)OC[C@H]1OC(n2cnc3c(O)nc(N)nc32)[C@H](O)[C@@H]1O` (stereo partly specified): the MTC in the experiment on Vero [1] was more than 5000 µM. The EC50 was more than 5 mM with Vero [2]; more than 5 mM with Vero [3]; 820 µM in the experiment on Vero [4]; 600 µM with Vero [5]; 500 µM in the experiment on Vero [6]; more than 5 mM in the experiment with Vero [15]. In addition, the EC50 in the experiment with Vero [14] is more than 5 mM. Also, the VR in the experiment on Vero [7] amounted to 1.02; in the experiment on Vero [8], 0.9; in the experiment on Vero [16], 0.22; with Vero [9], 0; in the experiment with Vero [11], 0.68; with Vero [12] it was 0.1. The compound also registered a VR in the experiment with Vero [13] of 0.
In the experiment with Vero [1], `Nc1nc(O)c2ncn(C3O[C@H](COP(=O)(O)C(=O)O)[C@@H](O)[C@H]3O)c2n1` (stereo partly specified) came in with an MTC of more than 5000 µM. For the same compound, the EC50 is more than 5 mM in the experiment on Vero [2]; more than 5 mM in the experiment on Vero [3]; more than 5000 µM in the experiment on Vero [4]; more than 5000 µM in the experiment with Vero [5]; 330 µM with Vero [6]; more than 5 mM in the experiment with Vero [15]. The EC50 with Vero [14] is more than 5 mM. In addition, the VR is reported as 0.22 with Vero [7]; 0.18 in the experiment with Vero [8]; 0 with Vero [9]; 0.2 with Vero [10]; 0.62 with Vero [11]; 0.1 with Vero [12]. Moreover, in the experiment on Vero [13], the VR is listed as 0.
Compound `O=C([O-])P(=O)([O-])[O-].[Na+].[Na+].[Na+]` [FOSCARNET SODIUM] registered an MTC with Vero [1] of more than 5000 µM. For the same compound, the EC50 in the experiment on Vero [2] was 0.23 mM; in the experiment on Vero [3], 0.17 mM; in the experiment on Vero [4], 89 µM; in the experiment on Vero [5] it was 20 µM; in the experiment with Vero [6], more than 5000 µM; with Vero [15], 5 mM. Moreover, the EC50 with Vero [14] is more than 5 mM. Also, the VR in the experiment with Vero [7] turned out to be 2.08; with Vero [8], 1.74; with Vero [9], 1.37; in the experiment with Vero [10], 1.3; with Vero [11] it was 0; with Vero [12], 0.4. Moreover, the VR in the experiment on Vero [13] came to 0.1.
